Numbered stars: 1 amine (or outer) side, 2 acyl side, 3 side chain; on linkers, the order of the positions; unused ones are H or OH. Square brackets hold non-standard residues; d marks the D form. Peptide text beside a SMILES is read from it. * marks the point of attachment. Hyp = O=C(O)[C@@H]1C[C@@H](O)CN1; X1 = CCCC(N[*:1])C(=O)C(=O)[*:2]; Chg = N[C@H](C(=O)O)C1CCCCC1; Phg = N[C@H](C(=O)O)c1ccccc1; Boc = CC(C)(C)OC(=O)*; tBu = CC(C)(C)*
What was measured:
[1] = target: NS3 (Hepatitis C virus, UniProt A3EZJ3); experiment: Inhibitory activity against HCV NS3 protease; set-up: species or system Hepacivirus hominis
NS3, sequence (A3EZJ3 whole entry): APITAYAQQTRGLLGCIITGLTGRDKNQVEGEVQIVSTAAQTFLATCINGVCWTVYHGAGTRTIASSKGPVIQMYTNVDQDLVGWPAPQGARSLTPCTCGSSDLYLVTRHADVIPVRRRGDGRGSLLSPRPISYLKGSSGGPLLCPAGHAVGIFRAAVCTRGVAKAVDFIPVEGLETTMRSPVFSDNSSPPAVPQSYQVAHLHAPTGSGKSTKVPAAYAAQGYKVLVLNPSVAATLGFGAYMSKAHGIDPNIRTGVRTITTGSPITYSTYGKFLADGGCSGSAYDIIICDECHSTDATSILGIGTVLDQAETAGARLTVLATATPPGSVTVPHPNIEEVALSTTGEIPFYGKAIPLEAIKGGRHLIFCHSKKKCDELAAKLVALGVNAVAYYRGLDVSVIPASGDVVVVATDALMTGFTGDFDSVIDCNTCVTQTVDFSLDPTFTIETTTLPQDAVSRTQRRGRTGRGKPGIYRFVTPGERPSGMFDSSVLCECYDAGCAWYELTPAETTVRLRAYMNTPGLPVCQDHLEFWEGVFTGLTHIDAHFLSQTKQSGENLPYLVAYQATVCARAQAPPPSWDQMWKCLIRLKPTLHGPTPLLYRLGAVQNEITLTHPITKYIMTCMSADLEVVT
In short: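 Continuous assay with a single-chain NS3 serine protease carrying tethered NS4A. Values are reported as Ki*, the equilibrium constant that reflects the reversible covalent bond formed between the inhibitor ketone and the active-site serine, plus other enzyme–inhibitor contacts. Most inhibitors were tested as an inseparable mixture of two diastereomers at the P1 R-centre.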

[2] = test system: Hepatitis C virus; experiment: Inhibition of HCV replication in a cellular replicon assay; format: functional, organism-based, Hepacivirus hominis
[3] = Selectivity for HNE over HCV NS3 protease
[4] = AUC in orally dosed rat; format: ADME, organism-based; details: plasma, po
[5] = AUC in iv dosed rat; format: ADME, organism-based; details: plasma
[6] = Oral bioavailability in rat; format: ADME, organism-based; details: in vivo
[7] = AUC in sc dosed rat; format: ADME, organism-based; details: plasma
[8] = Bioavailability in sc dosed rat; format: ADME, organism-based; details: in vivo

SMILES	Ki [1] [nM]	further results
CCCC(NC(=O)[C@@H]1C[C@@H]2CN1C(=O)[C@H](C1CCCCC1)NC(=O)Cc1cccc(c1)OCCC(C)(C)O2)C(=O)C(N)=O (some centres not stated)	220	AUC [4]: 0.3 µM·h
CCCC(NC(=O)[C@@H]1C[C@@H]2CN1C(=O)[C@H](C1CCCCC1)NC(=O)Cc1cccc(c1)OCCCO2)C(=O)C(=O)O (some centres not stated)	6100	
CCCC(NC(=O)[C@@H]1C[C@@H]2CN1C(=O)[C@H](C1CCCCC1)NC(=O)Cc1cccc(c1)OCCCO2)C(=O)C(=O)NCC(=O)N[C@H](C#N)c1ccccc1 (some centres not stated)	310	
CCC[C@@H](NC(=O)[C@@H]1C[C@@H]2CN1C(=O)[C@H](C1CCCCC1)NC(=O)Cc1cccc(c1)OCCCO2)C(=O)C(=O)NCC(=O)N[C@H](C(=O)N(C)C)c1ccccc1	500	
CCCC(NC(=O)[C@@H]1C[C@@H]2CN1C(=O)[C@H](C1CCCCC1)NC(=O)Cc1cccc(c1)OCCCO2)C(=O)C(=O)NC (some centres not stated)	9900	
C=CCNC(=O)C(=O)C(CCC)NC(=O)[C@@H]1C[C@@H]2CN1C(=O)[C@H](C1CCCCC1)NC(=O)Cc1cccc(c1)OCCCO2 (some centres not stated)	10000	
CCCC(NC(=O)[C@@H]1C[C@@H]2CN1C(=O)[C@H](C1CCCCC1)NC(=O)Cc1cccc(c1)OCCCO2)C(=O)C(=O)NCC(=O)NCc1ccccc1 (some centres not stated)	1100	
CCCC(NC(=O)[C@@H]1C[C@@H](OC(C)(C)C)CN1C(=O)[C@@H](NC(=O)OC(C)(C)C)C1CCCCC1)C(=O)C(=O)NCC(=O)N[C@H](C(N)=O)c1ccccc1 (some centres not stated) (Boc-[Chg][Hyp](tBu)[X1]G[Phg]-NH2)	220	
CCCC(NC(=O)[C@@H]1C[C@@H]2CN1C(=O)[C@H](C1CCCCC1)NC(=O)Cc1cccc(c1)OCCCO2)C(=O)C(=O)NCC(=O)OCc1ccccc1 (some centres not stated)	430	
C=CCNC(=O)C(=O)C(CCC)NC(=O)[C@@H]1C[C@@H]2CN1C(=O)[C@H](C1CCCCC1)NC(=O)Cc1cccc(c1)OCCC(C)(C)O2 (some centres not stated)	530	IC50 [2]: 400 nM; AUC [4]: 26.3 µM·h; AUC [5]: 13.6 µM·h; bioavailability [6]: 97%; AUC [7]: 34.7 µM·h
CCCC(NC(=O)[C@@H]1C[C@@H]2CN1C(=O)[C@H](C1CCCCC1)NC(=O)Cc1cccc(c1)OCCC(C)(C)O2)C(=O)C(=O)NCC(=O)NCc1ccccc1 (some centres not stated)	269	
CCCC(NC(=O)[C@@H]1C[C@@H]2CN1C(=O)[C@H](C1CCCCC1)NC(=O)Cc1cccc(c1)OCCCO2)C(=O)C(=O)NCC(=O)O (some centres not stated)	7400	
CCCC(NC(=O)[C@@H]1C[C@@H]2CN1C(=O)[C@H](C1CCCCC1)NC(=O)Cc1cccc(c1)OCCC(C)(C)O2)C(=O)C(=O)NCC(=O)O (some centres not stated)	720	

The next molecules have a lower Ki [1] than those just listed; values first:

Ki [1] [nM]	SMILES	further results
70	CCCC(NC(=O)[C@@H]1C[C@@H]2CN1C(=O)[C@H](C(C)CC)NC(=O)Cc1cccc(c1)OCCC(C)(C)O2)C(=O)C(=O)NCC(=O)N[C@H](C(=O)N(C)C)c1ccccc1 (some centres not stated)	
10	CCCC(NC(=O)[C@@H]1C[C@@H]2CN1C(=O)[C@H](C1CCCCC1)NC(=O)Cc1cccc(c1)OCCCO2)C(=O)C(=O)NCC(=O)N[C@H](C(=O)O)c1ccccc1 (some centres not stated)	
17	CCCC(NC(=O)[C@@H]1C[C@@H]2CN1C(=O)[C@H](C(C)(C)C)NC(=O)Cc1cccc(c1)OCCC(C)(C)O2)C(=O)C(=O)NCC(=O)N[C@H](C(=O)N(C)C)c1ccccc1 (some centres not stated)	IC50 [2]: 200 nM; Ratio Ki [3]: 306
88	CCCC(NC(=O)[C@@H]1C[C@@H]2CN1C(=O)[C@H](C1CCCCC1)NC(=O)Cc1cccc(c1)OCCC(C)(C)O2)C(=O)C(=O)NCC(=O)OCc1ccccc1 (some centres not stated)	
19	CCCC(NC(=O)[C@@H]1C[C@@H]2CN1C(=O)[C@H](C(C)C)NC(=O)Cc1cccc(c1)OCCC(C)(C)O2)C(=O)C(=O)NCC(=O)N[C@H](C(=O)N(C)C)c1ccccc1 (some centres not stated)	
60	CCCC(NC(=O)[C@@H]1C[C@@H]2CN1C(=O)[C@H](C1CCCCC1)NC(=O)Cc1cccc(c1)OCCCO2)C(=O)C(=O)NCC(=O)N[C@H](CO)c1ccccc1 (some centres not stated)	
16	CCCC(NC(=O)[C@@H]1C[C@@H]2CN1C(=O)[C@H](C1CCCCC1)NC(=O)Cc1cccc(c1)OCCC(C)(C)O2)C(=O)C(=O)NCC(=O)N[C@H](C(=O)OC(C)(C)C)c1ccccc1 (some centres not stated)	
6	CCCC(NC(=O)[C@@H]1C[C@@H]2CN1C(=O)[C@H](C1CCCCC1)NC(=O)Cc1cccc(c1)OCCC(C)(C)O2)C(=O)C(=O)NCC(=O)N[C@H](C(=O)N(C)C)c1ccccc1 (some centres not stated)	IC50 [2]: 130 nM; Ratio Ki [3]: 107; AUC [4]: 0.46 µM·h; AUC [5]: 2.2 µM·h; bioavailability [6]: 2.1%; AUC [7]: 16.5 µM·h; bioavailability [8]: 77%
44	CCCC(NC(=O)[C@@H]1C[C@@H]2CN1C(=O)[C@H](C1CCCCC1)NC(=O)Cc1cccc(c1)OCCCO2)C(=O)C(=O)NCC(=O)N[C@H](C(=O)OC(C)(C)C)c1ccccc1 (some centres not stated)	
8	CCC[C@H](NC(=O)[C@@H]1C[C@@H]2CN1C(=O)[C@H](C1CCCCC1)NC(=O)Cc1cccc(c1)OCCCO2)C(=O)C(=O)NCC(=O)N[C@H](C(=O)N(C)C)c1ccccc1	IC50 [2]: 400 nM; Ratio Ki [3]: 46; AUC [4]: 1.5 µM·h; AUC [5]: 23.1 µM·h; bioavailability [6]: 3%; AUC [7]: 41.6 µM·h; bioavailability [8]: 90%
40	CCCC(NC(=O)[C@@H]1C[C@@H]2CN1C(=O)[C@H](C1Cc3ccccc3C1)NC(=O)Cc1cccc(c1)OCCC(C)(C)O2)C(=O)C(=O)NCC(=O)N[C@H](C(=O)N(C)C)c1ccccc1 (some centres not stated)	
46	CCCC(NC(=O)[C@@H]1C[C@@H]2CN1C(=O)[C@H](c1ccccc1)NC(=O)Cc1cccc(c1)OCCC(C)(C)O2)C(=O)C(=O)NCC(=O)N[C@H](C(=O)N(C)C)c1ccccc1 (some centres not stated)	
